How the values were obtained:
[1] = biological target: Muscarinic acetylcholine receptor M3 (Homo sapiens) (UniProt P20309); experiment: Binding affinity at the NMS liganded human muscarinic acetylcholine receptor M3 was estimated as log affinity (log1/M)
Method in brief: (§1)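 Equilibrium runs were ≥2 h with 2 × 10⁻⁴ M GTP and 0.1–0.7 nM ³H-NMS. Nonspecific binding was defined with 10⁻⁶ M QNB, and bound ligand was filtered and counted. Log affinities came from semiquantitative plus off-rate, quantitative equilibrium, or nonequilibrium assays, fitted by nonlinear least squares to the allosteric ternary complex model.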

[2] = biological target: T1, Muscarinic acetylcholine receptor M2 (Homo sapiens) (UniProt P08172); experiment: Cooperativity with acetylcholine at human muscarinic acetylcholine receptor M2
T1 sequence (whole entry): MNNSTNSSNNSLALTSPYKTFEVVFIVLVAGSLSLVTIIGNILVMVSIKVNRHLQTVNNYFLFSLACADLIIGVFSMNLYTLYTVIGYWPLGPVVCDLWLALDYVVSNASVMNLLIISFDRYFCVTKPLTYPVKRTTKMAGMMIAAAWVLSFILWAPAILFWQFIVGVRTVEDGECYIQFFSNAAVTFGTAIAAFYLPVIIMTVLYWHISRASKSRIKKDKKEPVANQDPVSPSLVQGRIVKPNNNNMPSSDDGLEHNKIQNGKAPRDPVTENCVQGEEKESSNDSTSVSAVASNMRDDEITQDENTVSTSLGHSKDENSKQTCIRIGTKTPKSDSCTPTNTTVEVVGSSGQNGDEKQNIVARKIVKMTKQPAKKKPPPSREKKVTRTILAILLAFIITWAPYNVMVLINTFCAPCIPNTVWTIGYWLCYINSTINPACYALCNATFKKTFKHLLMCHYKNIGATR
Method in brief: (§2)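 Equilibrium ³H-NMS binding in CHO membranes expressing human m1–m5 receptors was measured with and without ACh, alone and with three agent concentrations. Data were converted to affinity ratios, meaning apparent primary-ligand affinity with agent divided by affinity without it.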

[3] = biological target: T2, Muscarinic acetylcholine receptor M1 (Homo sapiens) (UniProt P11229); experiment: Binding affinity at the NMS liganded human muscarinic acetylcholine receptor M1 was estimated as log affinity (log1/M); method in brief: as §1
T2 sequence (whole entry): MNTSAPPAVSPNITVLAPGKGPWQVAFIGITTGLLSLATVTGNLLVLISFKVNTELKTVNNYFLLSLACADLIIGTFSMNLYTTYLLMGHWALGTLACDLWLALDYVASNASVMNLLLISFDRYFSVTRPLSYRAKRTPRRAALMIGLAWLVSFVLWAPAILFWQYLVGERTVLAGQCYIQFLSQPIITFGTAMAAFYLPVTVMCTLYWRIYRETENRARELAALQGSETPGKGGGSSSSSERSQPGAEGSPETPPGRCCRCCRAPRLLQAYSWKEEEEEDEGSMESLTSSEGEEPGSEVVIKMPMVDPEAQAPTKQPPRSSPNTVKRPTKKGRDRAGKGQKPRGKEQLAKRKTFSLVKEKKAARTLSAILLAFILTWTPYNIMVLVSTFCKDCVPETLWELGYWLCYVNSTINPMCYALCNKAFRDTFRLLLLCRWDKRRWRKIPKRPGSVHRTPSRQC

[4] = biological target: Muscarinic acetylcholine receptor M3 (Homo sapiens) (UniProt P20309); experiment: Binding affinity at the unliganded human muscarinic acetylcholine receptor M3 was estimated as log affinity (log1/M); method in brief: as §1
[5] = biological target: Muscarinic acetylcholine receptor M3 (Homo sapiens) (UniProt P20309); experiment: Cooperativity with NMS at human muscarinic acetylcholine receptor M3; method in brief: as §2
[6] = biological target: T1, Muscarinic acetylcholine receptor M2 (Homo sapiens); experiment: Binding affinity at the unliganded human muscarinic acetylcholine receptor M2 was estimated as log affinity (log1/M); method in brief: as §1
[7] = biological target: T2, Muscarinic acetylcholine receptor M1 (Homo sapiens); experiment: Cooperativity with NMS at human muscarinic acetylcholine receptor M1; method in brief: as §2
[8] = biological target: T3, Muscarinic acetylcholine receptor M4 (Homo sapiens) (UniProt P08173); experiment: Binding affinity at the unliganded human muscarinic acetylcholine receptor M4 was estimated as log affinity (log1/M); method in brief: as §1
T3 sequence (whole entry): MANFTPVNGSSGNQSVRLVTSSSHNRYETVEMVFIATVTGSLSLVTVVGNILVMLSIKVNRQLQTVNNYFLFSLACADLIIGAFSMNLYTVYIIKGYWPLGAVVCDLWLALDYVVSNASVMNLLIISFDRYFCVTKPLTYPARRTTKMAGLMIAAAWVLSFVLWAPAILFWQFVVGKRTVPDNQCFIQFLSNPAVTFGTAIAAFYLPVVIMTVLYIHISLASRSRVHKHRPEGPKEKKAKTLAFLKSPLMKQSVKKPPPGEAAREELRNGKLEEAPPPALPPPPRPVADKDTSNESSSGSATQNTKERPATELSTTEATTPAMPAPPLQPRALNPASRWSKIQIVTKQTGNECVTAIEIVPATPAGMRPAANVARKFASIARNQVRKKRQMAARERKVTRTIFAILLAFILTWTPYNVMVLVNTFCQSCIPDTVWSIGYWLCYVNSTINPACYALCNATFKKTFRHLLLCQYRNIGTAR

[9] = biological target: T3, Muscarinic acetylcholine receptor M4 (Homo sapiens); experiment: Cooperativity with acetylcholine at human muscarinic acetylcholine receptor M4; method in brief: as §2
[10] = biological target: T1, Muscarinic acetylcholine receptor M2 (Homo sapiens); experiment: Cooperativity with NMS at human muscarinic acetylcholine receptor M2; method in brief: as §2
[11] = biological target: T3, Muscarinic acetylcholine receptor M4 (Homo sapiens); experiment: Binding affinity at the NMS liganded human muscarinic acetylcholine receptor M4 was estimated as log affinity (log1/M); method in brief: as §1
[12] = biological target: T2, Muscarinic acetylcholine receptor M1 (Homo sapiens); experiment: Cooperativity with acetylcholine at human muscarinic acetylcholine receptor M1; method in brief: as §2
[13] = biological target: T1, Muscarinic acetylcholine receptor M2 (Homo sapiens); experiment: Binding affinity at the NMS liganded human muscarinic acetylcholine receptor M2 was estimated as log affinity (log1/M); method in brief: as §1
[14] = biological target: T3, Muscarinic acetylcholine receptor M4 (Homo sapiens); experiment: Cooperativity with NMS at human muscarinic acetylcholine receptor M4; method in brief: as §2
[15] = biological target: Muscarinic acetylcholine receptor M3 (Homo sapiens) (UniProt P20309); experiment: Cooperativity with acetylcholine at human muscarinic acetylcholine receptor M3; method in brief: as §2
[16] = biological target: T2, Muscarinic acetylcholine receptor M1 (Homo sapiens); experiment: Binding affinity at the unliganded human muscarinic acetylcholine receptor M1 was estimated as log affinity (log1/M); method in brief: as §1

Chain of Muscarinic acetylcholine receptor M3 (Homo sapiens) (P20309 whole entry, looked up): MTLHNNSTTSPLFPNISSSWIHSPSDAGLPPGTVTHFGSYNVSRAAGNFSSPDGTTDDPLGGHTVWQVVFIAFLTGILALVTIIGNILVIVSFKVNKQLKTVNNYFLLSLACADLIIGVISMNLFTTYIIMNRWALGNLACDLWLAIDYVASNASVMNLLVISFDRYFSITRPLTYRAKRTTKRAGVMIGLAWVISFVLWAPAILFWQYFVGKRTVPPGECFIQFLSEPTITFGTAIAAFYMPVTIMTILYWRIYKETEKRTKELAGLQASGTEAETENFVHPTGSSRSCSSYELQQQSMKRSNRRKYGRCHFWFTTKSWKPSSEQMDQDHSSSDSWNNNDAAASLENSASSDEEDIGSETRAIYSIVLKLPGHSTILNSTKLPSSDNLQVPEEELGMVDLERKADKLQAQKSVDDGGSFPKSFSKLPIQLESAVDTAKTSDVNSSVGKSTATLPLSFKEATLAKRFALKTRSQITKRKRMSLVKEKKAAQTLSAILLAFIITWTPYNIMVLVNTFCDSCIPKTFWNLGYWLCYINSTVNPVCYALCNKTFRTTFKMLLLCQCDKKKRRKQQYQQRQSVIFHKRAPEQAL

SMILES | Affinity [1] | Cooperativity [2] | Affinity [3] | Affinity [4] | Cooperativity [5] | Affinity [6] | Cooperativity [7] | Affinity [8] | Cooperativity [9] | Cooperativity [10] | Affinity [11] | Cooperativity [12] | Affinity [13] | Cooperativity [14] | Cooperativity [15] | Affinity [16]
C=CC[N+]12CC[C@@]34c5ccccc5N5C(=O)C[C@@H]6OCC=C(C1)[C@H](C[C@@H]32)[C@@H]6[C@H]54 (stereo partly drawn) | 4.6 | < 0.2 | 4.7 | 4.6 | 1.19 | 5.3 | 1.19 | 5 | 0.8 | > 2 | 5 | < 0.2 | 5.9 | 1.19 | < 0.2 | 4.7
O=C1C[C@@H]2OCC=C3C[N+]4(Cc5ccc([N+](=O)[O-])cc5)CC[C@]56c7ccccc7N1[C@H]5[C@H]2[C@H]3C[C@@H]64 (stereo partly drawn) | 4.6 | < 0.2 | 5.3 | 4.6 | 1.19 | 4.8 | > 2 | 5 | < 0.2 | > 2 | 5.4 | 0.8 | 5.6 | > 2 | 0.8 | < 4.8
O=C1C[C@@H]2OCC=C3C[N+]4([O-])CC[C@]56c7ccccc7N1[C@H]5[C@H]2[C@H]3C[C@@H]64 (stereo partly drawn) | 3.9 | 0.8 | 3.8 | < 3.9 | 2 | < 4.1 | 2 | < 3.8 | 0.8 | > 2 | 4.1 | 0.8 | 4.4 | 2 | 0.8 | < 3.6
O=C1C[C@@H]2OCC=C3C[N+]4(Cc5ccccc5)CC[C@]56c7ccccc7N1[C@H]5[C@H]2[C@H]3C[C@@H]64 (stereo partly drawn) | 5.3 | < 0.2 | 5.2 | < 5.2 | 2 | 5.3 | 2 | < 5.3 | 0.8 | > 2 | 5.6 | < 0.2 | 6.3 | 2 | 0.8 | < 5
O=C1C[C@@H]2OCC=C3C[N+]4(Cc5ccc6ccccc6c5)CC[C@]56c7ccccc7N1[C@H]5[C@H]2[C@H]3C[C@@H]64 (stereo partly drawn) | 6 | < 0.2 | 5.5 | < 5.8 | 2 | 5.5 | 2 | < 5.6 | 0.8 | > 2 | 5.9 | 0.8 | 6.1 | 2 | 0.8 | < 5.3
C#CC[N+]12CC[C@@]34c5ccccc5N5C(=O)C[C@@H]6OCC=C(C1)[C@H](C[C@@H]32)[C@@H]6[C@H]54 (stereo partly drawn) | 4.5 | < 0.2 | 4.7 | 4.7 | 0.8 | 5.2 | 0.8 | 4.8 | 0.8 | 2 | 5 | < 0.2 | 5.4 | 2 | < 0.2 | 5.2
CCC[N+]12CC[C@@]34c5ccccc5N5C(=O)C[C@@H]6OCC=C(C1)[C@H](C[C@@H]32)[C@@H]6[C@H]54 (stereo partly drawn) | 4.5 | < 0.2 | 4.8 | 5 | 0.8 | 5.2 | 0.8 | 5.2 | < 0.2 | 2 | 4.9 | < 0.2 | 5.5 | 0.8 | < 0.2 | 5.2
O=C1C[C@@H]2OCC=C3C[N+]4(Cc5ccc(-c6ccccc6)cc5)CC[C@]56c7ccccc7N1[C@H]5[C@H]2[C@H]3C[C@@H]64 (stereo partly drawn) | 5.7 | < 0.2 | 5.3 | 5.6 | 1.19 | 5.6 | 0.8 | – | 0.8 | > 2 | 6.3 | < 0.2 | 5.9 | 2 | < 0.2 | 5.7
C[N+]12CC[C@@]34c5ccccc5N5C(=O)C[C@@H]6OCC=C(C1)[C@H](C[C@@H]32)[C@@H]6[C@H]54 (stereo partly drawn) | 4.1 | < 0.2 | 4.5 | < 4 | 2 | 4.4 | > 2 | 4.1 | < 0.2 | > 2 | 4.7 | 0.8 | 5.1 | > 2 | 0.8 | < 4.1
O=C1C[C@@H]2OCC=C3C[N+]4(Cc5cccc([N+](=O)[O-])c5)CC[C@]56c7ccccc7N1[C@H]5[C@H]2[C@H]3C[C@@H]64 (stereo partly drawn) | 4.8 | 0.8 | 5.1 | < 4.7 | 2 | < 5.4 | 2 | < 5.2 | 0.8 | > 2 | 5.6 | 0.8 | 6 | > 2 | 0.8 | < 4.9
CC[N+]12CC[C@@]34c5ccccc5N5C(=O)C[C@@H]6OCC=C(C1)[C@H](C[C@@H]32)[C@@H]6[C@H]54 (stereo partly drawn) | 4.2 | < 0.2 | 4.6 | 4.2 | 1.19 | 4.7 | 2 | 4.3 | < 0.2 | > 2 | 4.9 | 0.8 | 5.2 | > 2 | 0.8 | < 4.5
O=C1C[C@@H]2OCC=C3CN4CC[C@]56c7ccccc7N1[C@H]5[C@H]2[C@H]3C[C@H]46 | – | < 0.2 | – | – | – | 5 | – | 5 | 0.8 | > 2 | 5.2 | – | 5.3 | 2 | – | –

Source: ChEMBL document CHEMBL1132569
